Laboratory results published in article PMC11960622 (RSC Advances, 2025).

Assays:
[1] = test system: HCT116 cells; test: MTT cytotoxicity assay, HCT116; format: cell-based; settings: for IC50: Homo sapiens, HCT-116, 72 h, read-out: IC50 HCT116; for fold more toxic to HCT-116 cells than normal VERO cells: selectivity VERO/HCT-116
[2] = molecular target: topo-II enzyme; test: In vitro topoisomerase II inhibitory activity; format: biochemical; settings: read-out: Topo-II assay IC50
[3] = test system: A549 cells; test: MTT cytotoxicity assay, A549; format: cell-based; settings: for IC50: Homo sapiens, A549, 72 h, read-out: IC50 A549; for fold more toxic to A549 cells than VERO normal cells: selectivity VERO/A549
Summary of the method: (§1)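 ATCC cells in RPMI 1640 with 10% heat-inactivated FBS and penicillin/streptomycin, 37 °C, 5% CO2. Trypsinized cells seeded at 1000–2000 per well, grown 24 h, then exposed 72 h to free or Cs/PVA-nanogel-loaded test compound (0.1, 10, 100, 1000 μM). MTT 2 h, formazan dissolved in acidified isopropanol, A570 read. Viability expressed versus control; IC50 derived.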

[4] = test system: calf thymus DNA; test: DNA/methyl green assay; settings: read-out: DNA binding IC50; methyl green displacement, 24 h, pH 7.5
Summary of the method: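 Calf thymus DNA (10 mg) and methyl green (20 mg) in 100 mL 0.05 M Tris–HCl pH 7.5 with 7.5 mM MgSO4, stirred 24 h at 37 °C. Ethanol solutions of test compounds at 10, 100 and 1000 μM were dried under vacuum in wells, then complex added. Incubated at room temperature in the dark; A642.5–645 read at 24 h, normalized to untreated complex; IC50 fitted. Doxorubicin control.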

[5] = test system: MCF-7 cells; test: MTT cytotoxicity assay, MCF-7; format: cell-based; settings: for IC50: Homo sapiens, MCF7, 72 h, read-out: IC50 MCF-7; for fold more toxic to MCF-7 cells than ordinary VERO cells: selectivity VERO/MCF-7
Summary of the method: as §1

[6] = test system: HepG2 cells; test: MTT cytotoxicity assay, HepG2; format: cell-based; settings: for IC50: Homo sapiens, HepG2, 72 h, read-out: IC50 HepG2; for fold toxic to HepG-2 cells than ordinary VERO cells: selectivity VERO/HepG-2
Summary of the method: as §1

IC50 [2] [µM] | IC50 [4] [µM] | SMILES | IC50 [1] [µM] | fold more toxic to HCT-116 cells than normal VERO cells [1] [fold] | IC50 [3] [µM] | fold more toxic to A549 cells than VERO normal cells [3] [fold] | IC50 [5] [µM] | fold more toxic to MCF-7 cells than ordinary VERO cells [5] [fold] | IC50 [6] [µM] | fold toxic to HepG-2 cells than ordinary VERO cells [6] [fold]
1.31 ± 0.4 | 37 ± 3.9 | NC1=NN(C(=O)C=Cc2ccccc2)C(=O)C1N=Nc1ccccc1C(=O)O (stereo not drawn) [Compound 2, 2-((3-Amino-1-cinnamoyl-5-oxo-4,5-dihydro-1H-pyrazol-4-yl)diazenyl)benzoic acid] | 10.6 ± 1.5 | 5.63 | 6.3 ± 0.5 | 9.48 | 8.3 ± 0.5 | 7.19 | 8.8 ± 0.5 | 6.78
1.49 ± 0.4 | 38.6 ± 3.8 | NC1=NN(c2ccc([N+](=O)[O-])cc2[N+](=O)[O-])C(=O)C1N=Nc1ccccc1C(=O)O (stereo not drawn) [Compound 3, 2-((3-Amino-1-(2,4-dinitrophenyl)-5-oxo-4,5-dihydro-1H-pyrazol-4-yl)diazenyl)benzoic acid] | 11 ± 1.1 | 4.95 | 6.1 ± 0.5 | 8.92 | 8.65 ± 0.8 | 6.29 | 8.95 ± 0.5 | 6.08
1.2 ± 0.4 | 36 ± 3.5 | NC1=NC(=NS(=O)(=O)c2ccc(N)cc2)NC(=O)C1N=Nc1ccccc1C(=O)O (stereo not drawn) [Compound 4, 2-((4-Amino-2-(((4-aminophenyl)sulfonyl)imino)-6-oxo-1,2,5,6-tetrahydropyrimidin-5-yl)diazenyl)-benzoic acid] | 9.77 ± 1.1 | 5.88 | 5.5 ± 0.5 | 10.44 | 7.85 ± 0.5 | 7.32 | 7.12 ± 0.5 | 8.07
0.94 ± 0.4 | 31.3 ± 1.8 | COc1cccc2c1C(=O)c1c(O)c3c(c(O)c1C2=O)C[C@@](O)(C(=O)CO)C[C@@H]3O[C@H]1C[C@H](N)[C@H](O)[C@H](C)O1 [Doxorubicin, reference compound] | – | – | 8.54 ± 0.8 | – | – | – | – | –
